Experimental findings from ChEMBL document CHEMBL4513216, “Probing the Open Global Health Chemical Diversity Library for Multistage-Active Starting Points for Next-Generation Antimalarials” (ACS Infect Dis, 2020) are described below.

Each structure is given as a SMILES string.

This series in a line: Toxicity liver stage against HepG2, at 10uM. In kind it is cell-based. Also on record: test concentration 10 uM, cell line HepG2-A16-CD81EGFP. Particulars: human, HepG2-A16-CD81EGFP cells; read-out: INHIBITION
In outline:
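Uninfected HepG2-A16-CD81EGFP cells, 3 × 10^3 per well, 1536-well, plated on prespotted compound at 10 μM final, parasite-free screening media added to match infected plates; puromycin 10 μM positive, DMSO 0.5% negative; run in parallel with 48 h PbLuc assay at 37 °C, 5% CO2; viability by CellTiter-Glo luminescence, normalized to controls.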
In the case of `CN(C)C(=O)Cn1cc(C(=O)NCCc2ccc(C(F)(F)F)cc2)nn1`, the cytotoxicity at 10 µM is -15.6%.
In the case of `COCC(=O)Nc1ccc([C@@H](O)[C@H]2COCC(=O)N2CC(C)C)cc1`, the cytotoxicity at 10 µM is 17.6%.
Consider `COCC(=O)N1CCN(C(=O)c2cccs2)[C@@H](C(=O)OC)C1`, for which the cytotoxicity at 10 µM is -8.64%.
Next, `O=C(C1CC1)N1CC[C@H](c2nnc(-c3ccccc3F)o2)C1`: 0.705%; `CC(=O)c1cc2ncc(C(=O)NC3CCCCC3)cc2[nH]1`: 0.0039%.
With `CC(C)NC(=O)Cn1ccc2c(Cl)cccc21`, the cytotoxicity at 10 µM worked out at 7.46%.
In the case of `CCN(CC)C(=O)Cn1nc(C(C)C)c2cnn(C(C)(C)C)c2c1=O` it was 0.703%.
In the case of `Cn1nc(CNS(=O)(=O)Cc2ccccc2F)c2c1CCCC2`, the cytotoxicity at 10 µM is -0.0785%.
Next, `O=C(NCC1CC1)C1CCC2(CCN(C(=O)c3ccco3)CC2)O1` (stereo unspecified): 5.91%.
In the case of `Cn1cc(-c2cnc3n2CCC32CCN(S(C)(=O)=O)CC2)cn1` it was -127%.
In the case of `CCCS(=O)(=O)N1CCC2(CC1)CC(Nc1ncccn1)CO2` (stereo unspecified) it was -0.00726%; in that of `O=C(NCCCN1CCOCC1)c1nc(-c2ccc3cc[nH]c3c2)no1`, -0.663%; in that of `COCc1cccc(S(=O)(=O)NCc2cnn(C)c2C)c1`, -4.02%.
`CC(=O)N1CCC[C@@H](NCc2ccc(F)cc2)[C@@H]1c1ccc(C)s1`: the cytotoxicity at 10 µM is -22.1%.
Turning to `Cc1cc(-c2cnc(C3CC3)nc2CN(C)C(=O)c2ccccn2)on1`, the cytotoxicity at 10 µM is -45%.
Take `CCn1cc(S(=O)(=O)Nc2ccc3[nH]c(C4CCC4)nc3c2)cn1`: the cytotoxicity at 10 µM came out at 1.45%.
Next, `CC(=O)NCC(=O)N(CCc1ccccc1)C1CCOC1` (stereo unspecified): 3.02%; `CC(C)Nc1cccc(C(=O)NCC(O)c2cccc(F)c2)c1` (stereo unspecified): 4.67%.
Next, `CCc1nc(C2CCCN(C(=O)c3c[nH]c(C(C)C)n3)C2)no1` (stereo unspecified): -5.43%; `CC(=O)Nc1nc(CS(=O)(=O)CCCc2ccccc2)cs1`: -1.2%.
Next, `CCN1CCN(C(=O)C2CCCc3[nH]ncc32)CC1` (stereo unspecified): -1.21%; `Cc1nc(C)n(CC2CN(CCc3ccccn3)CCO2)n1` (stereo unspecified): 4.89%.
As to `CC(C)(CO)CCCNC(=O)NC1(c2cccc(F)c2)CC1`, the cytotoxicity at 10 µM is -4.86%.
In the case of `Cc1cc(C(C)(O)CNC(=O)CCOCC(C)C)c(C)o1` (stereo unspecified) it was 3.94%.
Next, `CC(Cn1cccn1)NC(=O)NCCN1CCc2ccccc2C1` (stereo unspecified): -4.45%; `CC(C)CN(CC(O)c1ccc(F)cc1)C(=O)c1cnsn1` (stereo unspecified): -6.87%.
Next, `Cc1nsc(N2CCc3sccc3C2)n1`: 7.03%; `Cc1nnc(-c2cccc(C#N)c2)n1C1CCN(C2CC2)C1=O` (stereo unspecified): -11.8%; `CC(CO)(NC(=O)Nc1nnc(C(F)F)s1)C1CC1` (stereo unspecified): 9.23%.
With `CC(=O)N(Cc1ncc(C)o1)C1CCN(CCNC2CCCCC2)C1` (stereo unspecified), the cytotoxicity at 10 µM was found to be 15.4%.
Take `Cc1ccccc1C1(CNC(=O)NCCc2nnc3n2CCC3)CC1`: the cytotoxicity at 10 µM was 2.48%.
`Cc1cccc(CN2CCn3c(COc4ncccn4)nnc3C2)n1`: the cytotoxicity at 10 µM was -1.35%.
Turning to `Cn1cccc1C(=O)N1CCN2C[C@H](Oc3cccnc3)C[C@H]2C1`, the cytotoxicity at 10 µM was determined as 3.58%.
Turning to `CCC(O)CNC(=O)c1cc(COc2ccc(OC)cc2Cl)[nH]n1` (stereo unspecified), the cytotoxicity at 10 µM was -8.09%.
Regarding `Cc1ccccc1C(C(=O)NCc1nc(-c2ncccn2)no1)N(C)C` (stereo unspecified), the cytotoxicity at 10 µM came out at 3.09%.
With `CCCc1nc(C)cc(N2CCC3(CCC(=O)N(CCCO)C3)CC2)n1`, the cytotoxicity at 10 µM is -5.81%.
In the case of `COc1cnc(N2C[C@H](CO)C[C@H](CN3CCOCC3)C2)nc1` it was -8.11%.
Next, `COc1cc(F)ccc1-c1nc2c([nH]1)c(C1CC1)nn2C`: -1.72%.
In the case of `COc1ccc(C(C(=O)O)N2CCN(C3CCCC3)CC2)cc1OC` (stereo unspecified) it was -17.1%; in that of `CCn1c(N)nc2cc(C(=O)NCc3cccc(C)c3C)cnc21`, 19.7%.
With `Cc1cnn(CCCn2c(C)cc(C(F)(F)F)cc2=O)c1`, the cytotoxicity at 10 µM amounted to 0.529%.
`CN(Cc1ccc2nonc2c1)C(=O)c1ccc(C2CCCO2)s1` (stereo unspecified): the cytotoxicity at 10 µM is 12.1%.
Next, `O=C(O)[C@]12CCCN(Cc3cccnc3)[C@@H]1CCN(c1cnccn1)C2`: 4.63%; `c1ccc(CN2CCC(NCCSc3cnn[nH]3)C2)cc1` (stereo unspecified): 1.12%; `COc1ccccc1C(=O)Nc1ccc(OC2CCN(C)CC2)cc1`: -4.85%.
Consider `Cc1ccc(N2CCC(N3C[C@@H](CN(C)C)[C@@H](CO)C3)CC2)cc1`, for which the cytotoxicity at 10 µM is -0.608%.
In the case of `CCn1nc(CC(C)C)cc1C(=O)NCCCOC` it was -18.8%; in that of `CCn1nc(C)c(CNC(=O)c2cn(CCC3CCCCN3)nn2)c1C` (stereo unspecified), -1.96%.
`CN(C)C(=O)c1ccc2c(c1)N(C)C(CC(=O)NCc1ccno1)CO2` (stereo unspecified): the cytotoxicity at 10 µM came to 12.4%.
As to `O=C(O)CCc1nc2nccc(C(F)(F)F)n2n1`, the cytotoxicity at 10 µM is -1.36%.
As for `Cc1ccc(CN(Cc2nc3c(cnn3C)c(=O)[nH]2)C(C)C)s1`, the cytotoxicity at 10 µM was -5.48%.
Regarding `Cc1noc(C)c1C(=O)NCc1cccnc1N(C)C`, the cytotoxicity at 10 µM was -9.42%.
For `Cc1nnc2n1CCN(Cc1ncc(-c3ccccc3)o1)C2`, the cytotoxicity at 10 µM was -3.78%.
In the case of `CN(Cc1nccn1C)C1CCCN(Cc2noc(C3CC3)n2)C1` (stereo unspecified) it was -3.54%; in that of `O=C(CCCn1cncn1)N1CCCC1c1noc(C2CC2)n1` (stereo unspecified), -31.5%.
Next, `O=C(NCc1ccnc(-n2cccn2)c1)C1CC(=O)N(CC2CC2)C1` (stereo unspecified): 5.48%; `Cc1nn(C)c(N2CCOCC2)c1CNCc1ccccc1CO`: -13.2%.
In the case of `Cc1ccc(NC2CCN(C(=O)c3cccc(F)c3F)CC2)nn1`, the cytotoxicity at 10 µM is -4.4%.
In the case of `CCOC1CCCN(C(=O)NCCc2ccn(-c3ccccc3)n2)C1` (stereo unspecified) it was 3.13%; in that of `c1cnn(CC2CN(CCc3ccncc3)CCO2)c1` (stereo unspecified), 2.74%.
In the case of `O=C(Nc1cc(F)ccc1OCC1CCCO1)c1ccccn1` (stereo unspecified) it was 2.57%; in that of `Cc1ccc(NCc2cncc3c2CCN(C(=O)C2CC=CC2)C3)nn1`, -2.42%.
For the molecule `Cc1nn(C)cc1-c1cncn1CCN(C)C1CCCC1`, the cytotoxicity at 10 µM is -4.64%.
Take `CCCNC(=O)c1cc2c(s1)CCN2C(=O)CN(C)C`: the cytotoxicity at 10 µM turned out to be 2.03%.
`CC(=O)N1CCC2(CCCN2Cc2cnn(C)c2)CC1`: the cytotoxicity at 10 µM was -2.27%.
As to `Cc1cccc(CN2C[C@@H]3COC[C@]3(COCC(=O)N(C)C)C2)n1`, the cytotoxicity at 10 µM was -1.95%.
Next, `Cc1ccc(CN2CC[C@@H]3O[C@@H](C(=O)N4CCN(C)CC4)C[C@@H]32)cc1`: -3.62%; `CC(C)c1nn(C)c(N(C)C)c1CNC1CCc2cc(F)ccc21` (stereo unspecified): 1.93%.
As to `C=c1ccoc1=C1NN=C(CNCCn2cc(C)cn2)O1`, the cytotoxicity at 10 µM amounted to 1.12%.
`CC1=C(C#N)C(=O)NC(=O)/C1=C\c1c(C)[nH]n(-c2ccccc2)c1=O`: the cytotoxicity at 10 µM was determined as 0.137%.
In the case of `O=C(NC1CCC(O)CC1)c1ccc2nc(-c3ccccc3)cn2c1` (stereo unspecified) it was 8.99%.
